HUVEC inhibit = blocks proliferation of human endothelial cells; HUVEC proliferation, CellTiter-Glo luminescence, 72 h; stronger effect = lower value; viability, % at 10 µM (by protocol); actives 1.1% (n = 86,000); AID 648;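 active = viability at or below 30%; inactive = viability above 30%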
Lung fibro prol = blocks proliferation of human lung fibroblasts; LL 47 human lung fibroblast viability, ATP luminescence; stronger effect = lower value; viability, % at 10 µM; actives 1.1% (n = 85,000); AID 719;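 active = viability at or below 50% in the single dose screen; inactive = viability above 50%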;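 also: compound exposure lasted 72 h before the ATP readout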
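material = human LL 47 lung fibroblast cells | dosing = compounds added from tenfold dosing solution, 0.1% DMSO final | timing = overnight cell rest, 72 h compound treatment at 37 °C | measured by = CellTiter-Glo luminescence measuring cellular ATP | evaluation = % viability versus median cells-only luminescence | control set = cell-only wells, no compound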
HCT116 bCat-KO = beta-catenin-lacking colon tumor cell growth suppression | HCT116 beta-catenin knockout viability, CellTiter-Glo, 60 h; stronger effect = lower value | viability, % at 10 µM | actives 1.5% (n = 140,000);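 active = viability at or under a set limit, the compound median less 4 SD, cut at about 6% in these data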
H69AR growth 86K = blocks growth of human H69AR lung tumor cells; H69AR lung tumor viability, ATP luminescence, 72 h; stronger effect = lower value; viability, % at 10 µM; actives 6% (n = 85,000);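 active = viability at or below 40%; inactive = viability above 40%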;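 also: multidrug resistant small cell line overexpressing MRP-1 efflux transporter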
PTEN del growth = PTEN-deleted cell growth suppression. HCT116 PTEN-null viability, CellTiter-Glo, 60 h; stronger effect = lower value. viability, % at 10 µM. actives 1.2% (n = 140,000). AID 827;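 active = viability at or below a set limit, 4 SD under the median of all tested compounds, cut at about 3.7% in these data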;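 also: PTEN knockout HCT116 line with beta catenin targeted HCT116 as companion control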
Each line names hits and unclear results; the compound was inactive in the other large screens. Shown is part of a subset that was picked to be rich in hits.

COc1cc(/C=C2/C(=N)N3C=CSC3=NC2=O)ccc1OCCCOc1c(C)cccc1C	none
CSCCOC(=O)c1[nH]c2c(c1C)C(=O)CC(c1ccco1)C2 (centres undefined)	H69AR growth 86K 37
COc1ccc(C2CC23N=C(c2ccccc2)OC3=O)cc1 (centres undefined)	none (no result: HUVEC inhibit, Lung fibro prol, H69AR growth 86K)
CCCCCCn1c2c(c(=N)c3c1CCC3)CCC2	HCT116 bCat-KO 5.2, H69AR growth 86K 26
COc1ccccc1CP(=O)(c1ccccc1)c1ccccc1	none (no result: HUVEC inhibit, Lung fibro prol, H69AR growth 86K)
COc1ccc(CCN2CCC(Nc3nc4ccccc4n3Cc3ccc(F)cc3)CC2)cc1	HUVEC inhibit 1.9, Lung fibro prol 2.1, HCT116 bCat-KO 1.0, H69AR growth 86K 1.5, PTEN del growth 1.2
COc1ccccc1-c1nnc2sc(-c3cc4ccccc4o3)nn12	Lung fibro prol 49, H69AR growth 86K 31
O=C(CSc1nnc(-c2cc(-c3cccs3)nc3ccccc23)o1)NC1CCCCC1	H69AR growth 86K 23
COc1cccc(C(=O)Nc2cccc(-c3nnc(-c4ccco4)o3)c2)c1	HCT116 bCat-KO 5.0, H69AR growth 86K 38
CCOC(=O)c1nc(S(C)(=O)=O)ncc1N1CCOCC1	none
CCOC(=O)C1CCCN(CC(=O)Nc2c(C(=O)OC)[nH]c3ccc(Br)cc23)C1 (centres undefined)	none
COc1ccccc1C(=O)N/C(N)=N/c1nc2ccccc2o1	H69AR growth 86K 15
COc1ccc(OC(C)C(=O)N2CCC(C)CC2)cc1 (centres undefined)	none
CCOC(=O)Cn1c(=O)c(-c2ccccc2NCc2ccccc2)nc2ccccc21	H69AR growth 86K 28 (no result: HCT116 bCat-KO, PTEN del growth)
Cc1ccc(S(=O)(=O)N(C)CC(O)Cn2c3ccccc3c3ccccc32)cc1 (centres undefined)	none
COc1cc(-c2nnc(Sc3ccc(C(F)(F)F)cc3[N+](=O)[O-])o2)cc(OC)c1OC	H69AR growth 86K 1.0
COc1cc(C(=O)Nc2nccs2)ccc1OCc1c(C)noc1C	none
COc1ccc(CCNC(=O)c2ccc(=O)[nH]n2)cc1OC	none
CCCCCC(=O)O[C@]1(C(C)=O)CC[C@H]2[C@@H]3CCC4=CC(=O)CC[C@]4(C)[C@H]3CC[C@@]21C	HCT116 bCat-KO 4.8, H69AR growth 86K 4.8
COc1ccc(C2(O)CC3CCC(C2)N3c2nc(C)cc(C)c2C#N)cc1 (centres undefined)	H69AR growth 86K 31
CC(C)CN1C(=S)SC(C)(C)C1n1oc(=O)n(-c2ccccc2)c1=O (centres undefined)	none (no result: HUVEC inhibit, Lung fibro prol, H69AR growth 86K)
COc1ccc(N(C(=O)CCl)C(C(=O)NC2CCCCC2)c2cccnc2)cc1 (centres undefined)	HCT116 bCat-KO 2.8, PTEN del growth 2.5 (no result: HUVEC inhibit, Lung fibro prol, H69AR growth 86K)
Nc1nc(NC(=O)c2cccc(S(=O)(=O)N3CCCCCC3)c2)nc(-c2ccccc2)n1	Lung fibro prol 24.9, H69AR growth 86K 5.3
Cc1cccc(C)c1NC(=O)CSc1cc(C(=O)c2nccn2C)c2ccccc2n1	none (no result: HUVEC inhibit, Lung fibro prol, H69AR growth 86K)
CCOC(=O)Cn1c(=O)oc2cc(S(=O)(=O)Nc3cccc(C)c3)ccc21	HCT116 bCat-KO 5.2
CCOC(=O)Cn1c(=O)oc2cc(S(=O)(=O)Nc3ccc(N(CC)CC)cc3C)ccc21	HUVEC inhibit 2.4, Lung fibro prol 6.0
COc1ccccc1Nc1nnc(SCC(=O)c2cc(C)n(CC3CCCO3)c2C)s1 (centres undefined)	H69AR growth 86K 38
COc1ccc(CN(Cc2cc3ccc(C)cc3[nH]c2=O)Cc2nnnn2C2CCCC2)cc1	H69AR growth 86K 25
COc1ccc(C2C(C(=O)c3ccccc3)=C(C)Nc3nc4ccccc4n32)cc1OC (centres undefined)	none (no result: HUVEC inhibit, Lung fibro prol, H69AR growth 86K)
Cn1nc(CC(=O)NCc2cccc3ccccc23)c2ccccc2c1=O	H69AR growth 86K 33.5
CCN(CC)c1ccc(/C=N/NC(=S)NCc2ccccc2)c(O)c1	none (no result: HUVEC inhibit, Lung fibro prol, H69AR growth 86K)
C=CCOc1c(Br)cc(/C=N/Nc2ccc(C(=O)O)cc2)cc1OCC	none (no result: HUVEC inhibit, Lung fibro prol, H69AR growth 86K)
Cc1ccc(C(=O)NC(O)C(Cl)Cl)cc1 (centres undefined)	none (no result: HUVEC inhibit, Lung fibro prol, H69AR growth 86K)
CCOc1cc(C2c3c(oc4cc(C)c(Cl)cc4c3=O)C(=O)N2Cc2ccco2)ccc1O (centres undefined)	H69AR growth 86K 3.1
N#CC1=C(N)C(C#N)(C#N)C(c2cccnc2)C2CCCC=C12 (centres undefined)	none
COc1ccc(/C=N/NC(=O)CCc2n[nH]c(=O)[nH]c2=O)cc1OC	none (no result: HUVEC inhibit, Lung fibro prol, H69AR growth 86K)
CC(C)(C)c1ccc(COn2c(=O)c(-c3ccco3)[n+]([O-])c3ccccc32)cc1	H69AR growth 86K 34
CCN(CC)S(=O)(=O)c1cccc(C(=O)NC(Cc2c[nH]c3ccccc23)c2nnc3n2CCC3)c1 (centres undefined)	none (no result: HUVEC inhibit, Lung fibro prol, H69AR growth 86K)
Cn1c(NC(=O)c2ccccc2)cc(=O)n(C)c1=O	none
COc1ccc(/C=C(\C#N)c2nc3ccc(C)cc3[nH]2)cc1Oc1ccc(C(F)(F)F)cc1[N+](=O)[O-]	HCT116 bCat-KO 1.5, PTEN del growth 1.3 (no result: HUVEC inhibit, Lung fibro prol, H69AR growth 86K)
COc1cccc(-c2nc(NC(C)C)c3ccccc3n2)c1O	none
CC(=O)Nc1ccccc1N(CC(O)Cn1c2ccccc2c2ccccc21)S(=O)(=O)c1ccc(C)cc1 (centres undefined)	none (no result: HUVEC inhibit, Lung fibro prol, H69AR growth 86K)
O=C(C[n+]1ccc(C(=O)N/N=C/c2ccc(O)cc2)cc1)c1ccccc1	none
CCCNC1=C(N(C(C)=O)c2cccc(F)c2)C(=O)c2ccccc2C1=O	HCT116 bCat-KO 1.0, PTEN del growth 0.8 (no result: HUVEC inhibit, Lung fibro prol, H69AR growth 86K)
OC(C#Cc1ccccn1)c1cccs1 (centres undefined)	HUVEC inhibit 7.9, H69AR growth 86K 13
N#CC1=C(N)SC(N)=C(C#N)C1Cc1ccccc1	H69AR growth 86K 17
Cc1cccc(C)c1C(=NCCCN(C)C)c1ccccc1	none (no result: HUVEC inhibit, Lung fibro prol, H69AR growth 86K)
COC(=O)c1ccc(NC(=S)NC2CC3CCC2C3)cc1 (centres undefined)	none (no result: HUVEC inhibit, Lung fibro prol, H69AR growth 86K)
CCOc1cccc(-c2nnc3sc(-c4ccco4)nn23)c1	none
COc1cccc(Nc2nc(NCC3CCCO3)c3ccccc3n2)c1 (centres undefined)	Lung fibro prol 23, HCT116 bCat-KO 1.3, PTEN del growth 1.2
COc1ccc(NC(=O)CCc2ccccc2)cc1NC(=O)c1ccco1	H69AR growth 86K 36
CCOC(=O)c1[nH]c(C)c(/C(O)=C2\C(=O)C(=O)N(CCN(C)C)C2c2ccc(C)o2)c1C (centres undefined)	H69AR growth 86K 19
Cc1cccc2sc(N(CCCN(C)C)C(=O)CCc3ccccc3)nc12	HCT116 bCat-KO 1.6, PTEN del growth 1.9 (no result: HUVEC inhibit, Lung fibro prol, H69AR growth 86K)
c1csc(-c2nc3c4ccccc4c4ccccc4c3[nH]2)c1	H69AR growth 86K 30
Cc1cccc2cc(CN(Cc3ccco3)C(c3nnnn3CCc3ccccc3)C(C)C)c(=O)[nH]c12 (centres undefined)	none (no result: Lung fibro prol)
Nc1nc(Nc2cccc(F)c2)nc2ccccc12	H69AR growth 86K 35.6 (no result: Lung fibro prol)
COc1ccc(S(=O)(=O)N2CCCN(CC(=O)Nc3ccc(OC)c(Cl)c3)CC2)cc1	H69AR growth 86K 2.1
O=S(=O)(/N=C(/c1ccc(F)cc1)N1CCCCC1)c1ccc(Cl)cc1	none (no result: HUVEC inhibit, Lung fibro prol, H69AR growth 86K)
CCOCCCNC(=O)C(c1ccc(C)cc1)N(Cc1cccs1)C(=O)CNC(C)=O (centres undefined)	none (no result: HUVEC inhibit, Lung fibro prol, H69AR growth 86K)
CCCCN=C1NN=C(c2cc3ccccc3o2)CS1	none (no result: HUVEC inhibit, Lung fibro prol, H69AR growth 86K)
